Published values collected from several papers.
MRGPRX2: Mas-related G-protein coupled receptor member X2 (MRGPRX2, Homo sapiens, UniProt Q96LB1)

Structure (SMILES)	target	observed	mode	technique	endpoint	value
Cc1cc2c(cc1Br)NC(=O)/C2=N/N=C1/C(=O)Nc2cc(Br)c(C)cc21	Glycogen synthase kinase-3 beta (GSK3B, Homo sapiens, UniProt P49841)	enzyme activity	inhibitor	–	IC50	~3e-05 µM
C/C(=C\[N+](=O)[O-])c1ccccc1	OYE1 (Saccharomyces pastorianus, UniProt Q02899)	binding	–	absorbance	Kd	170 µM
CC(C)C[C@H](NC(=O)[C@H](Cc1ccccc1)NC(=O)c1cnccn1)B(O)O	Cathepsin G (CTSG, Homo sapiens, UniProt P08311)	enzyme activity	inhibitor	–	IC50	36 µM
C/C=C1\NC(=O)[C@H](C)NC(=O)[C@@H](NC(=O)[C@@H](Cc2ccc(O)cc2)NC(=O)[C@@H](NC(=O)/C(C)=C/C)C(C)C)[C@@H](C)OC(=O)[C@H](CC[S+](C)[O-])NC(=O)[C@@H](CCC(=O)O)NC1=O (stereo partly drawn)	Chymotrypsin-like elastase family member 1 (CELA1, Sus scrofa, UniProt P00772)	enzyme activity	inhibitor	absorbance	IC50	7.28 µM
CC(=O)[C@H]1CC[C@H]2[C@@H]3CCC4=CC(=O)CC[C@]4(C)[C@H]3CC[C@]12C	Steroid 17-alpha-hydroxylase/17,20 lyase (CYP17A1, Homo sapiens, UniProt P05093)	binding	–	absorbance	Kd	0.74 µM
C[C@@H](O)[C@@H]1NC(=O)[C@H](CCCCN)NC(=O)[C@H](Cc2c[nH]c3ccccc23)NC(=O)[C@H](Cc2ccccc2)NC(=O)[C@H](Cc2ccccc2)NC(=O)[C@H](CC(N)=O)NC(=O)[C@H](CCCCN)NC(=O)[C@@H](NC(=O)[C@@H]2CCCN2)CSSC[C@@H](C(=O)N[C@@H](CCCCN)C(=O)O)NC(=O)[C@H](CO)NC(=O)[C@H](CO)NC(=O)[C@H](Cc2ccccc2)NC1=O	MRGPRX2	calcium signal	agonist	–	EC50	0.0794 µM
COc1cc(C(=O)N2CC[C@@H](O)[C@@H](N)C2)cc2nc(-c3cc4ccccc4n3CC3CC3)n(C)c12	Vasopressin V1a receptor (AVPR1A, Homo sapiens, UniProt P37288)	calcium signal	antagonist	fluorescence	IC50	25.1 µM
CC[C@H](C)[C@H](NC(=O)[C@@H]1CCCN1C(C)=O)C(=O)N[C@@H](CCC(=O)O)C(=O)N[C@H](C(=O)N[C@@H](CS)C(=O)N[C@@H](CCSC)C(=O)N[C@@H](Cc1ccc(O)cc1)C(=O)N[C@@H](CCCNC(=N)N)C(=O)N[C@@H](CCC(=O)O)C(=O)N1CCC[C@H]1C(N)=O)C(C)C	MRGPRX2	calcium signal	agonist	–	EC50	> 20 µM
CCCc1cc(C)[nH]c(=O)c1CNC(=O)c1cc(-c2ccc(N3CCN(CCCCc4cn(CCN5C(=O)\C(=C/C=C/C=C6/N(CCC(=O)OCOC(C)=O)c7ccc(C(=O)OCOC(C)=O)cc7C6(C)C)C(=O)N(CC)C5=O)nn4)CC3)nc2)cc2c1cnn2C(C)C	Histone-lysine N-methyltransferase EZH2 (EZH2, Homo sapiens, UniProt Q15910)	enzyme activity	inhibitor	radiometric	IC50	0.021 µM
